Assay results from different studies.
Each line is one published result; the experiments were not run side by side.
Target: Tyrosine-protein kinase Fes/Fps (FES, Homo sapiens, UniProt P07332)

COc1ncccc1-c1cnn2ccc(N3CCN(C(=O)OC(C)C)CC3)nc12 — remaining binding (binding; competition with immobilised ligand; 1 µM): 100%
C#Cc1n[nH]c2c(-c3cn(C(C)c4ccccn4)c(=O)[nH]c3=O)cc(F)cc12 (stereo not drawn) — inhibition (enzyme activity; inhibitor; 1 µM): 5.3%
Cn1cncc1[C@@](O)(COc1ccc(C#N)cc1-c1ccc(OC(F)(F)F)cc1)c1ccc(C#N)cc1 — remaining binding (cell-free assay; competition with immobilised ligand; 1 µM): 100%
C[C@H](C(=O)N[C@H]1COc2ccccc2[C@@H]1S(C)(=O)=O)c1ccc(F)cc1 — inhibition (enzyme activity; inhibitor; 10 µM): -14%
Cn1cc(-c2cc(F)cc(N3CCn4c(cc5c4CCCC5)C3=O)c2CO)cc(Nc2ccc(N3CCN(C4COC4)CC3)cn2)c1=O — inhibition (enzyme activity; inhibitor; 0.1 µM): 9%
CC(C)(C)c1cc(C=C(C#N)C#N)cc(Br)c1O — remaining activity (enzyme activity; inhibitor; 0.5 µM): 105%
C#Cc1n[nH]c2c(-c3cn([C@@H](C)c4ccccc4)c(=O)[nH]c3=O)cc(F)cc12 — inhibition (enzyme activity; inhibitor; 0.1 µM): 7.4%
O=c1[nH]c2ccccc2n1C1CCN(Cc2ccc(-c3[nH]c4cc5ncnc5cc4nc3-c3ccccc3)cc2)CC1 — remaining signal (cell-free assay; 0.5 µM): 101%
c1ccc(C(NCCNC(c2ccccc2)c2ccccc2)c2ccccc2)cc1 — inhibition (enzyme activity; inhibitor; 10 µM): -2%
Cc1nn(C)cc1-c1nc2c(N3CCN(Cc4ccc(Cl)cc4)CC3)c(Cl)cnc2[nH]1 — remaining binding (binding; competition with immobilised ligand; 1 µM): 100%
Cn1cc(-c2cccc(N3CCc4c(sc5c4CC(C)(C)C5)C3=O)c2CO)cc(Nc2ccncn2)c1=O — inhibition (enzyme activity; inhibitor; 1 µM): 4%
Nc1ncc(-c2nc(N3CCOCC3)nc(N3CCOCC3)n2)c(C(F)F)n1 — remaining binding (binding; competition with immobilised ligand; 10 µM): 91%
